The source made the active and inactive calls. The rule behind the calls is not given here.
Tests used:
[1] = Antiplatelet aggregation activity against 100 uM arachidonic acid-induced rabbit platelet assessed as platelet aggregation at 100 uM relative to control; assay type: functional, Oryctolagus cuniculus
How it was run: (§1)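 Platelets were preincubated with test sample or vehicle (0.5% DMSO) at 37 °C for 1 min. Aggregation was then triggered with arachidonic acid (100 µM), collagen (10 µg/mL), thrombin (0.1 U/mL) or PAF (2 ng/mL). Results are given as percent aggregation, mean ± SD, with significance at p < 0.05 and p < 0.01.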

Platelet [2] = test: Stimulation of rabbit platelet aggregation at 30.9 +/- 6.0 ug/mL; assay type: functional, cell-based; conditions: Oryctolagus cuniculus
[3] = Antiplatelet aggregation activity against 0.1 U/mL thrombin-induced rabbit platelet assessed as platelet aggregation at 100 uM relative to control; assay type: functional, Oryctolagus cuniculus; how it was run: as §1
[4] = Antiplatelet aggregation activity against 2 ng/mL platelet activating factor-induced rabbit platelet assessed as platelet aggregation at 100 uM relative to control; assay type: functional, Oryctolagus cuniculus; how it was run: as §1
[5] = Antiplatelet aggregation activity against 10 ug/mL collagen-induced rabbit platelet assessed as platelet aggregation at 100 uM relative to control; assay type: functional, Oryctolagus cuniculus; how it was run: as §1
[6] = Antiplatelet aggregation activity against 10 ug/mL collagen-induced rabbit platelet assessed as platelet aggregation at 150 uM relative to control; assay type: functional, Oryctolagus cuniculus; how it was run: as §1
[7] = Antiplatelet aggregation activity against 0.1 U/mL thrombin-induced rabbit platelet assessed as platelet aggregation at 150 uM relative to control; assay type: functional, Oryctolagus cuniculus; how it was run: as §1
[8] = Antiplatelet aggregation activity against 100 uM arachidonic acid-induced rabbit platelet assessed as platelet aggregation at 150 uM relative to control; assay type: functional, Oryctolagus cuniculus; how it was run: as §1
[9] = Antiplatelet aggregation activity against 2 ng/mL platelet activating factor-induced rabbit platelet assessed as platelet aggregation at 150 uM relative to control; assay type: functional, Oryctolagus cuniculus; how it was run: as §1
Platelet [10] = test: Stimulation of rabbit platelet aggregation at 28.4 +/- 4.8 ug/mL; assay type: functional, cell-based; conditions: Oryctolagus cuniculus

| SMILES | Activity [1] [%] | Activity (Platelet [2]) | Activity [3] [%] | Activity [4] [%] | Activity [5] [%] | Activity [6] [%] | Activity [7] [%] | Activity [8] [%] | Activity [9] [%] | Activity (Platelet [10]) |
| --- | --- | --- | --- | --- | --- | --- | --- | --- | --- | --- |
| CC(C)[C@@H]1C[C@@H](O)[C@H]2[C@@]1(CO)CC[C@@]1(C)[C@H]3C(=CC[C@]21C)[C@@]1(C)CC[C@H](O)C(C)(C)[C@@H]1C[C@@H]3O [RUBIARBONOL A] | 83.8 | Active | 90.7 | 91.3 | 89.6 | – | – | – | – | – |
| CC(C)[C@@H]1C[C@@H](O)[C@H]2[C@@]1(C)CC[C@@]1(C)[C@H]3C(=CC[C@]21C)[C@@]1(C)CC[C@H](O)C(C)(C)[C@@H]1C[C@@H]3O [RUBIARBONOL B] | – | – | – | – | 82.2 | 79.8 | 89.6 | 80.4 | 90.4 | – |
| CC(=O)O[C@@H]1C[C@@H](C(C)C)[C@]2(CO)CC[C@@]3(C)[C@H]4C(=CC[C@]3(C)[C@@H]12)[C@@]1(C)CCC(=O)C(C)(C)[C@@H]1C[C@@H]4O [RUBIARBONONE A] | 85.4 | – | 91.1 | 90.3 | 88.1 | – | – | – | – | Active |

— ChEMBL document CHEMBL1150632, “Triterpenoids from Rubia yunnanensis” (2002)
